# From ChEMBL document CHEMBL2062435, “Synthesis and in vitro antibacterial activity of gemifloxacin derivatives containing a substituted benzyloxime moiety” (2012)
# Columns and labels:
# Type in all cases: functional
# [1] = test system: Staphylococcus aureus; assay: Antimicrobial activity against extended spectrum beta-lactamases-producing methicillin-sensitive Staphylococcus aureus 10-13 after 18-24 hrs by two-fold serial dilution method
# Outline: (§1)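 Agar-medium twofold serial dilution against Gram-positive and Gram-negative strains; MIC taken as the lowest compound concentration giving complete inhibition of bacterial growth after incubation at 35 °C for 18-24 h.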
# [2] = test system: Enterococcus faecalis; assay: Antimicrobial activity against Enterococcus faecalis 10-6 after 18-24 hrs by two-fold serial dilution method; outline: as §1
# [3] = test system: Staphylococcus epidermidis; assay: Antimicrobial activity against extended spectrum beta-lactamases-producing methicillin-resistant Staphylococcus epidermidis 10-13 after 18-24 hrs by two-fold serial dilution method
# Outline: (§2)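 Agar twofold serial dilution MIC against clinical isolates. MIC was taken as the lowest concentration giving complete inhibition of bacterial growth after incubation at 35 °C for 18-24 h.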
# [4] = test system: Staphylococcus aureus; assay: Antimicrobial activity against Staphylococcus aureus ATCC […] after 18-24 hrs by two-fold serial dilution method; outline: as §1
# [5] = test system: Pseudomonas aeruginosa; assay: Antimicrobial activity against Pseudomonas aeruginosa 10-12 after 18-24 hrs by two-fold serial dilution method; outline: as §1
# [6] = test system: Staphylococcus epidermidis; assay: Antimicrobial activity against extended spectrum beta-lactamases-producing methicillin-sensitive Staphylococcus epidermidis 10-11 after 18-24 hrs by two-fold serial dilution method; outline: as §1
# [7] = test system: Pseudomonas aeruginosa; assay: Antimicrobial activity against extended spectrum beta-lactamases-producing Pseudomonas aeruginosa 10-9 after 18-24 hrs by two-fold serial dilution method; outline: as §1
# [8] = test system: Enterococcus faecalis; assay: Antimicrobial activity against Enterococcus faecalis 10-7 after 18-24 hrs by two-fold serial dilution method; outline: as §1
# [9] = test system: Klebsiella pneumoniae; assay: Antimicrobial activity against extended spectrum beta-lactamases-producing Klebsiella pneumoniae 10-2 after 18-24 hrs by two-fold serial dilution method; outline: as §1
# [10] = test system: Staphylococcus epidermidis; assay: Antimicrobial activity against extended spectrum beta-lactamases-producing methicillin-sensitive Staphylococcus epidermidis 10-15 after 18-24 hrs by two-fold serial dilution method; outline: as §1
# [11] = test system: Klebsiella pneumoniae; assay: Antimicrobial activity against extended spectrum beta-lactamases-producing Klebsiella pneumoniae 10-1 after 18-24 hrs by two-fold serial dilution method; outline: as §1
# [12] = test system: Staphylococcus aureus; assay: Antimicrobial activity against extended spectrum beta-lactamases-producing methicillin-resistant Staphylococcus aureus 10-11 after 18-24 hrs by two-fold serial dilution method; outline: as §2
# [13] = test system: Staphylococcus aureus; assay: Antimicrobial activity against extended spectrum beta-lactamases-producing methicillin-sensitive Staphylococcus aureus 10-14 after 18-24 hrs by two-fold serial dilution method; outline: as §1
# [14] = test system: Enterococcus faecium; assay: Antimicrobial activity against Enterococcus faecium 10-5 after 18-24 hrs by two-fold serial dilution method; outline: as §1
# [15] = test system: Escherichia coli; assay: Antimicrobial activity against extended spectrum beta-lactamases-producing Escherichia coli 10-2 after 18-24 hrs by two-fold serial dilution method; outline: as §1
# [16] = test system: Pseudomonas aeruginosa; assay: Antimicrobial activity against extended spectrum beta-lactamases-producing Pseudomonas aeruginosa 10-5 after 18-24 hrs by two-fold serial dilution method; outline: as §1
# [17] = test system: Escherichia coli; assay: Antimicrobial activity against Escherichia coli 10-2 after 18-24 hrs by two-fold serial dilution method; outline: as §1
# [18] = test system: Pseudomonas aeruginosa; assay: Antimicrobial activity against extended spectrum beta-lactamases-producing Pseudomonas aeruginosa 10-15 after 18-24 hrs by two-fold serial dilution method; outline: as §1
# [19] = test system: Escherichia coli; assay: Antimicrobial activity against Escherichia coli ATCC 25922 after 18-24 hrs by two-fold serial dilution method; outline: as §1
# [20] = test system: Escherichia coli; assay: Antimicrobial activity against Escherichia coli 10-1 after 18-24 hrs by two-fold serial dilution method; outline: as §1
# [21] = test system: Staphylococcus aureus; assay: Antimicrobial activity against extended spectrum beta-lactamases-producing methicillin-resistant Staphylococcus aureus 10-15 after 18-24 hrs by two-fold serial dilution method; outline: as §2
# [22] = test system: Klebsiella pneumoniae; assay: Antimicrobial activity against Klebsiella pneumoniae 10-2 after 18-24 hrs by two-fold serial dilution method; outline: as §1
# [23] = test system: Enterococcus faecium; assay: Antimicrobial activity against Enterococcus faecium 10-9 after 18-24 hrs by two-fold serial dilution method; outline: as §1
# [24] = test system: Escherichia coli; assay: Antimicrobial activity against extended spectrum beta-lactamases-producing Escherichia coli 10-3 after 18-24 hrs by two-fold serial dilution method; outline: as §1
# [25] = test system: Klebsiella pneumoniae; assay: Antimicrobial activity against extended spectrum beta-lactamases-producing Klebsiella pneumoniae 10-3 after 18-24 hrs by two-fold serial dilution method; outline: as §1
# [26] = test system: Escherichia coli; assay: Antimicrobial activity against Escherichia coli 10-3 after 18-24 hrs by two-fold serial dilution method; outline: as §1
# [27] = test system: Staphylococcus epidermidis; assay: Antimicrobial activity against extended spectrum beta-lactamases-producing methicillin-resistant Staphylococcus epidermidis 10-10 after 18-24 hrs by two-fold serial dilution method; outline: as §2
# [28] = test system: Enterococcus faecalis; assay: Antimicrobial activity against Enterococcus faecalis 10-5 after 18-24 hrs by two-fold serial dilution method; outline: as §1
# [29] = test system: Pseudomonas aeruginosa; assay: Antimicrobial activity against extended spectrum beta-lactamases-producing Pseudomonas aeruginosa 10-20 after 18-24 hrs by two-fold serial dilution method; outline: as §1
# [30] = test system: Klebsiella pneumoniae; assay: Antimicrobial activity against Klebsiella pneumoniae 10-4 after 18-24 hrs by two-fold serial dilution method; outline: as §1
# [31] = test system: Staphylococcus epidermidis; assay: Antimicrobial activity against extended spectrum beta-lactamases-producing methicillin-sensitive Staphylococcus epidermidis 10-13 after 18-24 hrs by two-fold serial dilution method; outline: as §1
# [32] = test system: Pseudomonas aeruginosa; assay: Antimicrobial activity against extended spectrum beta-lactamases-producing Pseudomonas aeruginosa 10-18 after 18-24 hrs by two-fold serial dilution method; outline: as §1
# [33] = test system: Streptococcus pneumoniae; assay: Antimicrobial activity against extended spectrum beta-lactamases-producing Streptococcus pneumoniae 10-4 after 18-24 hrs by two-fold serial dilution method; outline: as §1
# [34] = test system: Streptococcus pneumoniae; assay: Antimicrobial activity against extended spectrum beta-lactamases-producing Streptococcus pneumoniae 10-1 after 18-24 hrs by two-fold serial dilution method; outline: as §1
# [35] = test system: Escherichia coli; assay: Antimicrobial activity against extended spectrum beta-lactamases-producing Escherichia coli 10-4 after 18-24 hrs by two-fold serial dilution method; outline: as §1
# [36] = test system: Klebsiella pneumoniae; assay: Antimicrobial activity against Klebsiella pneumoniae 10-3 after 18-24 hrs by two-fold serial dilution method; outline: as §1
SMILES,MIC [1] [µg/mL],MIC [2] [µg/mL],MIC [3] [µg/mL],MIC [4] [µg/mL],MIC [5] [µg/mL],MIC [6] [µg/mL],MIC [7] [µg/mL],MIC [8] [µg/mL],MIC [9] [µg/mL],MIC [10] [µg/mL],MIC [11] [µg/mL],MIC [12] [µg/mL],MIC [13] [µg/mL],MIC [14] [µg/mL],MIC [15] [µg/mL],MIC [16] [µg/mL],MIC [17] [µg/mL],MIC [18] [µg/mL],MIC [19] [µg/mL],MIC [20] [µg/mL],also measured
C[C@H]1COc2c(N3CCN(C)CC3)c(F)cc3c(=O)c(C(=O)O)cn1c23.C[C@H]1COc2c(N3CCN(C)CC3)c(F)cc3c(=O)c(C(=O)O)cn1c23.O [LEVOFLOXACIN],0.5,64,4,0.25,0.25,128,0.25,16,8,128,8,32,0.25,32,16,0.25,0.25,0.5,< 0.008,4,MIC [21]: 16 µg/mL; MIC [22]: 32 µg/mL; MIC [23]: 32 µg/mL; MIC [24]: 8 µg/mL; MIC [25]: 8 µg/mL; MIC [26]: 4 µg/mL; MIC [27]: 8 µg/mL; MIC [28]: 8 µg/mL; MIC [29]: 0.25 µg/mL; MIC [30]: 32 µg/mL; MIC [31]: 4 µg/mL
COc1cc(F)c(CO/N=C2\CN(c3nc4c(cc3F)c(=O)c(C(=O)O)cn4C3CC3)CC2CN)cc1OC.CS(=O)(=O)O (racemic),0.03,2,0.25,0.03,> 128,1,> 128,1,> 128,2,> 128,1,0.03,4,> 128,> 128,> 128,> 128,0.125,> 128,MIC [32]: > 128 µg/mL; MIC [33]: 0.03 µg/mL; MIC [21]: 0.125 µg/mL; MIC [22]: > 128 µg/mL; MIC [23]: 8 µg/mL; MIC [24]: > 128 µg/mL; MIC [25]: > 128 µg/mL; MIC [34]: 0.25 µg/mL; MIC [26]: > 128 µg/mL; MIC [27]: 0.5 µg/mL; MIC [28]: 0.25 µg/mL; MIC [35]: > 128 µg/mL; MIC [29]: > 128 µg/mL; MIC [30]: > 128 µg/mL; MIC [36]: > 128 µg/mL; MIC [31]: 0.03 µg/mL
